The record followed here is ChEMBL document CHEMBL1133270, “Cinnamaldehydes inhibit cyclin dependent kinase 4/cyclin D1” (Bioorg Med Chem Lett, 2000).

Common to all, as to type: protein-complex assay
Assay [1] has as its target Cyclin-dependent kinase 4/cyclin D1 (Homo sapiens) (UniProt P11802+P24385). Put plainly: Inhibitory activity against Cyclin D1-cyclin-dependent kinase 4. The arrangement: concentration or dose not given beside the values. Conditions: concentration not given here. In a few lines:
(§1)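 GST-cyclin D1-CDK4 from baculovirus-infected Sf21 cells, purified by glutathione chromatography, used at 200 nM. The substrate was a GST-RB fusion (RB residues 792–928), with ATP plus [γ-³³P]ATP. Compounds were added and the reaction ran 30 min at 30 °C, then was stopped with ice-cold 30% TCA. Products were captured on PVDF filter plates and ³³P-RB counted by scintillation. Inhibition is expressed relative to an inhibitor-free control.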

Assay [2] has as its target T1, Cyclin-dependent kinase 4/cyclin D1 (Homo sapiens, UniProt P11802). Put plainly: Inhibition of Cyclin D1-cyclin-dependent kinase 4. In a few lines:
as §1

For assay [3], the target named is Cyclin-dependent kinase 1/cyclin B (Homo sapiens, UniProt P06493). Put plainly: Inhibition of Cyclin B-cyclin-dependent kinase 1. In a few lines: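 Cyclin B-CDK1 purified from starfish oocytes; histone H1 as substrate; kinase reaction run for 10 min at 30 °C. Read-out is histone H1 phosphorylation, expressed as a percentage of the control reaction run without inhibitor.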

The target in assay [4] is T1, Cyclin-dependent kinase 4/cyclin D1. Put plainly: Inhibition of Cyclin D1-Cyclin dependent kinase 4. Summed up: as §1

T1 sequence (P11802 whole entry): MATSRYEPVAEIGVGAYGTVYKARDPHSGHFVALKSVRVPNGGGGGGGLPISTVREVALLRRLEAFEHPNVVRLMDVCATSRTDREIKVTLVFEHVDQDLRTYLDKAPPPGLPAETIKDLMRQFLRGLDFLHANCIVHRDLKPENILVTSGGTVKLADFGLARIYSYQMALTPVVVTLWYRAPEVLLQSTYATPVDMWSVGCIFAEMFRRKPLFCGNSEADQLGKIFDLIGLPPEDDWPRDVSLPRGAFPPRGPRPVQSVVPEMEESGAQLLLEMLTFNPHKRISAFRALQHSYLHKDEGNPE
T1 sequence (P24385 whole entry, further chain): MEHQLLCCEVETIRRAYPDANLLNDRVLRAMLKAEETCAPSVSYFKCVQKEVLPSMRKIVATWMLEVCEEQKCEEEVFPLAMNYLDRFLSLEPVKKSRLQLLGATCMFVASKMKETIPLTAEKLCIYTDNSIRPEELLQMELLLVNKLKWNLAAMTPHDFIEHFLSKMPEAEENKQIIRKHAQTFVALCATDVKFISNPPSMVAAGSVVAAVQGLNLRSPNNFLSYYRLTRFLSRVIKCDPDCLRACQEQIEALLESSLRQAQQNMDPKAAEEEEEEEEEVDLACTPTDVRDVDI

In the case of `COc1ccc(/C=C/C=O)cc1OCc1ccc(Br)cc1`, the inhibition (as a rule, the share of the control response that was lost under treatment) in assay [1] is 58%.

For `O=C/C=C/c1ccccc1OCc1ccc(Br)cc1`, the inhibition in assay [1] turned out to be 71%.

In turn, `O=C/C=C/c1cccnc1` showed an inhibition in assay [1] of 54%.

Compound `N#Cc1ccccc1COc1cccc(/C=C/C=O)c1` registered an inhibition in assay [1] of 45%.

Compound `COc1ccccc1COc1cccc(/C=C/C=O)c1` had an inhibition in assay [1] of 65%.

`O=C/C=C/c1ccccc1OCc1cccc2ccccc12` had an inhibition in assay [1] of 38%.

`O=C/C=C/c1ccccc1OC(=O)c1ccccc1`: the inhibition in assay [1] came to 52%.

Regarding `COc1ccccc1COc1ccccc1/C=C/C=O`, the inhibition in assay [1] was 43%.

Take `COc1ccccc1C(=O)Oc1ccccc1/C=C/C=O`: the inhibition in assay [1] was 23%.

`O=C/C=C/c1ccccc1[N+](=O)[O-]` showed an inhibition in assay [1] of 30%.

In assay [1], `O=C/C=C/c1ccccc1Cl` gave an inhibition of 51%.

With `O=C/C=C/c1cccc(OCc2ccc(Br)cc2)c1`, the inhibition in assay [1] came to 88%.

In assay [1], `COc1ccc(/C=C/C=O)cc1O` yielded an inhibition of 40%.

On to `Cc1ccccc1COc1ccccc1/C=C/C=O`, for which the IC50 (usually the concentration needed to halve the response being measured) in assay [2] came to 18 µM; in assay [3], 200 µM. The compound further yielded an inhibition in assay [1] of 70%.

The compound `O=C/C=C/c1cccc(OCc2ccc3c(c2)C(=O)c2ccccc2C3=O)c1` registered an inhibition in assay [1] of 34%.

On to `Cc1ccc(COc2cccc(/C=C/C=O)c2)cc1`, for which the inhibition in assay [1] came out at 84%.

For `Cc1ccc(COc2ccccc2/C=C/C=O)cc1`, in assay [1], the inhibition was 68%.

On to `O=C/C=C/c1cccc(OCc2ccccc2)c1`, for which the IC50 worked out at 7.5 µM in assay [2] and 50 µM in assay [3]. Besides, the inhibition in assay [1] stood at 94%.

`CC(Oc1cccc(/C=C/C=O)c1)c1ccccc1` (stereo unspecified) displayed an inhibition in assay [1] of 77%.

`COc1ccc(COc2cccc(/C=C/C=O)c2)cc1` yielded an inhibition in assay [1] of 82%.

`O=C/C=C/c1cccc(OCc2cccc3ccccc23)c1`: the inhibition in assay [1] was 85%.

In turn, `N#Cc1ccccc1COc1ccccc1/C=C/C=O` yielded an inhibition in assay [1] of 22%.

In assay [1], `COc1ccc2c(COc3cccc(/C=C/C=O)c3)cc(=O)oc2c1` yielded an inhibition of 53%.

In turn, `O=C/C=C/c1cccc(O)c1` gave an inhibition in assay [1] of 40%. The half-maximal inhibitory concentration (IC50) in assay [3] came out at 30 µM; in assay [4], 45 µM.

Turning to `O=C/C=C/c1ccccc1O` [2-HYDROXYCINNAMALDEHYDE], the IC50 worked out at 35 µM in assay [2] and 130 µM in assay [3]. Further, the inhibition in assay [1] worked out at 50%.

In assay [1], `O=C/C=C/c1cccc(OCCc2ccccc2)c1` had an inhibition of 80%.

`CC(Oc1ccccc1/C=C/C=O)c1ccccc1` (stereo unspecified) yielded an inhibition in assay [1] of 63%.

For `O=C/C=C/c1ccccc1OC(=O)c1ccc(F)cc1`, the inhibition in assay [1] worked out at 25%.

Consider `O=C/C=C/c1ccccc1OCCc1ccccc1`, for which the inhibition in assay [1] is 72%.

With `Cc1ccccc1COc1cccc(/C=C/C=O)c1`, the IC50 in assay [2] was 15 µM; in assay [3], 60 µM. The inhibition in assay [1] worked out at 73%.

The compound `COc1ccc(COc2ccccc2/C=C/C=O)cc1` displayed an inhibition in assay [1] of 59%.

`O=C(O)/C=C/c1ccccc1O`: in assay [1], the inhibition was less than 10%.

As to `Cc1ccc(C(=O)Oc2ccccc2/C=C/C=O)cc1`, the inhibition in assay [1] was determined as 50%.

With `O=C/C=C/c1ccccc1OCc1ccccc1`, the values for the IC50 in assay [2] and in assay [3] were 11 µM and 50 µM, respectively. This compound also gave an inhibition in assay [1] of 85%.
